The values below come from ChEMBL document CHEMBL1125552, “Synthesis and biological evaluation of novel potent antagonists of the bombesin/gastrin releasing peptide receptor” (1992).

Where a SMILES comes first, the peptide text is derived from it. The star is where a group is joined. X1 = CSCC[C@H](NC[C@H](CC(C)C)N*)C(N)=O; X2 = CC(=O)NC[C@H](CC(C)C)N*; For = O=C*

Holding throughout (type): functional
Test [1] addresses Gastrin-releasing peptide receptor (Rattus norvegicus) (UniProt P52500). Description: Tested for the inhibition of Bombesin-stimulated amylase release at 5 uM concentration in the presence of 0.2 nM of bombesin in rat pranceatic acini. An outline of the steps: (§1)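 Dispersed rat pancreatic acini prepared by collagenase digestion (300 units/20 mL), washed through 4% BSA. Incubated 30 min at 37 °C under 100% oxygen in HEPES buffer (pH 7.4) with 0.5 mM CaCl₂, 1% albumin and trypsin inhibitor, with peptide plus 0.2 nM BN. Amylase (Phadebas test) released, as percent of initial acinar content, normalized to BN alone; triplicate measurements.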

Test [2] has the same target. Put plainly: Tested for the inhibition of Bombesin-stimulated amylase release in the presence of 0.2 nM of bombesin in rat pranceatic acini. An outline of the steps:
as §1

Test [3] has the same target. Put plainly: Tested for the inhibition of bombesin-stimulated amylase release in rat pranceatic acini. The method, boiled down:
as §1

The target is the same in test [4]. Put plainly: Tested for the inhibition of Bombesin-stimulated amylase release at 50 nM concentration in the presence of 0.2 nM of bombesin in rat pranceatic acini. An outline of the steps: as §1
Test [5] shares this target. Put plainly: Tested for the inhibition of Bombesin-stimulated amylase release at 50 nM concentration in rat pranceatic acini. An outline of the steps:
as §1

Test [6] shares this target. Description: Tested for the inhibition of Bombesin-stimulated amylase release at 5 uM concentration in rat pranceatic acini. The method, boiled down:
as §1

Gastrin-releasing peptide receptor (Rattus norvegicus), sequence (P52500 whole entry): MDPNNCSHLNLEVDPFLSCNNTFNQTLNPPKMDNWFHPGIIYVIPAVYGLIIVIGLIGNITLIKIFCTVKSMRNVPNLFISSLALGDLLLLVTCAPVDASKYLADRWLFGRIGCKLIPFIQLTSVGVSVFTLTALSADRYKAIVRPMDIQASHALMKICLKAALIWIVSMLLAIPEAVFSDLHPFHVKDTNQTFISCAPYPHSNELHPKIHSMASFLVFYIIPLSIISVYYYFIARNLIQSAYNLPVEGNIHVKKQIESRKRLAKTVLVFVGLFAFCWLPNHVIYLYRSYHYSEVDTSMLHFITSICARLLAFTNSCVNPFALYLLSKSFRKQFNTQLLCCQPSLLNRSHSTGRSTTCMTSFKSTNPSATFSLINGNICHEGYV

For the compound `CCCCC[C@H](CC(C)C)NC(=O)[C@H](Cc1c[nH]cn1)NC(=O)CNC(=O)[C@@H](NC(=O)[C@H](C)NC(=O)[C@H](Cc1c[nH]c2ccccc12)NC(=O)[C@@H](Cc1c[nH]cn1)NC(=O)C(C)(C)C)C(C)C`, the Release in test [1] amounted to 6.3%; in test [2], 17.4%; in test [3], 5.3%; in test [4], 6.3%; in test [5], 5.1%; in test [6], 6%.

Turning to `CN[C@H](Cc1ccccc1)C(=O)N[C@@H](Cc1c[nH]c2ccccc12)C(=O)N[C@@H](C)C(=O)N[C@H](C(=O)NCC(=O)N[C@@H](Cc1c[nH]cn1)C(=O)N[C@H](CN[C@@H](CCSC)C(N)=O)CC(C)C)C(C)C`, the Release in test [1] came to 14.3%; in test [2] it was 21.2%; in test [3], 6.4%; in test [4], 16%; in test [5], 7.2%; in test [6] it was 12.2%.

Turning to `CC(=O)NC[C@H](CC(C)C)NC(=O)[C@H](Cc1c[nH]cn1)NC(=O)CNC(=O)[C@@H](NC(=O)[C@H](C)NC(=O)[C@H](Cc1c[nH]c2ccccc12)NC(=O)[C@H](CCC(N)=O)NC(=O)[C@H](N)Cc1ccccc1)C(C)C`, the Release in test [1] was 3.6%; in test [2], 14.6%; in test [3] it was 3.3%; in test [4], 10.3%.

Consider `CC(=O)NC[C@H](CC(C)C)NC(=O)[C@H](Cc1c[nH]cn1)NC(=O)CNC(=O)[C@@H](NC(=O)[C@H](C)NC(=O)[C@H](Cc1c[nH]c2ccccc12)NC(=O)[C@H](Cc1c[nH]cn1)NC(=O)[C@@H](N)CCC(N)=O)C(C)C` (H-QHWAVGH-X2), for which the Release turned out to be 8.2% in test [1]; 14.4% in test [2]; 3.6% in test [3]; 14.5% in test [4]; 3.6% in test [6].

Regarding `CSCC[C@H](NC[C@H](CC(C)C)NC(=O)[C@H](Cc1c[nH]cn1)NC(=O)CNC(=O)[C@@H](NC(=O)[C@H](C)NC(=O)[C@H](Cc1c[nH]c2ccccc12)NC(C)=O)C(C)C)C(N)=O` (Ac-WAVGH-X1), the Release was 16.1% in test [1]; 17.8% in test [2]; 4.8% in test [3]; 17.9% in test [4]; 4.7% in test [5]; 4.7% in test [6].

On to `CSCC[C@H](NC[C@H](CC(C)C)NC(=O)[C@H](Cc1c[nH]cn1)NC(=O)CNC(=O)[C@@H](NC(=O)[C@H](C)NC(=O)[C@@H](N)Cc1c[nH]c2ccccc12)C(C)C)C(N)=O` (H-WAVGH-X1), for which the Release was found to be 18.1% in test [1]; 17.6% in test [2]; 4.9% in test [3]; 20.8% in test [4]; 5.4% in test [5]; 5.3% in test [6].

`CC(=O)NC[C@H](CC(C)C)NC(=O)[C@H](Cc1c[nH]cn1)NC(=O)CNC(=O)[C@@H](NC(=O)[C@H](C)NC(=O)[C@H](Cc1c[nH]c2ccccc12)NC(=O)[C@H](Cc1c[nH]cn1)NC(=O)[C@@H](Cc1ccccc1)NC(C)=O)C(C)C`: the Release in test [1] was 3.7%; in test [2], 20.2%; in test [3], 2.9%; in test [4], 16.7%; in test [6] it was 3.6%.

As for `CSCC[C@H](NC[C@H](CC(C)C)NC(=O)[C@H](Cc1c[nH]cn1)NC(=O)CNC(=O)[C@@H](NC(=O)[C@H](C)NC(=O)[C@H](Cc1c[nH]c2ccccc12)NC(=O)[C@H](N)Cc1ccccc1)C(C)C)C(N)=O`, the Release in test [1] turned out to be 13.1%; in test [2] it was 18.3%; in test [3], 5.3%; in test [4] it was 19.6%; in test [5], 5.3%; in test [6] it was 5.7%.

For the compound `CN[C@H](Cc1ccccc1)C(=O)N[C@@H](Cc1c[nH]cn1)C(=O)N[C@@H](Cc1c[nH]c2ccccc12)C(=O)N[C@@H](C)C(=O)N[C@H](C(=O)NCC(=O)N[C@@H](Cc1c[nH]cn1)C(=O)N[C@@H](CC(C)C)CN(C=O)[C@@H](CCSC)C(N)=O)C(C)C`, the Release in test [1] stood at 12.9%; in test [2] it was 9.4%; in test [3] it was 3.5%; in test [6], 9.1%.

Consider `CSCC[C@@H](C(N)=O)N(C=O)C[C@H](CC(C)C)NC(=O)[C@H](Cc1c[nH]cn1)NC(=O)CNC(=O)[C@@H](NC(=O)[C@H](C)NC(=O)[C@H](Cc1c[nH]c2ccccc12)NC(=O)[C@H](Cc1c[nH]cn1)NC(=O)[C@H](N)Cc1ccccc1)C(C)C`, for which the Release was determined as 13% in test [1], 10.4% in test [2], 3.7% in test [3] and 10.3% in test [6].

`CSCC[C@H](NC[C@H](CC(C)C)NC(=O)[C@H](Cc1c[nH]cn1)NC(=O)CNC(=O)[C@@H](NC(=O)[C@H](C)NC(=O)[C@H](Cc1c[nH]c2ccccc12)NC(=O)[C@H](CC(N)=O)NC(=O)CN)C(C)C)C(N)=O`: the Release is 24.5% in test [1]; 19.3% in test [2]; 5.1% in test [3]; 22.7% in test [4]; 7.6% in test [5]; 6.5% in test [6].

As for `CC(=O)NC[C@H](CC(C)C)NC(=O)[C@H](Cc1c[nH]cn1)NC(=O)CNC(=O)[C@@H](NC(=O)[C@H](C)NC(=O)[C@H](Cc1cn(C=O)c2ccccc12)NC(=O)[C@H](Cc1c[nH]cn1)NC(=O)[C@H](N)Cc1ccccc1)C(C)C`, the Release worked out at 4.8% in test [1]; 20.3% in test [2]; 3.2% in test [3]; 16.2% in test [4]; 3.1% in test [6].

Regarding `CC(=O)NC[C@H](CC(C)C)NC(=O)[C@H](Cc1c[nH]cn1)NC(=O)CNC(=O)[C@@H](NC(=O)[C@H](C)NC(=O)[C@H](Cc1c[nH]c2ccccc12)NC(=O)[C@H](Cc1c[nH]cn1)NC(=O)[C@H](N)Cc1ccccc1)C(C)C`, the Release in test [1] amounted to 3.4%; in test [2], 15.7%; in test [3], 3%; in test [4], 9%; in test [6], 3%.

As to `CSCC[C@@H](C(N)=O)N(C=O)C[C@H](CC(C)C)NC(=O)[C@H](Cc1c[nH]cn1)NC(=O)CNC(=O)[C@@H](NC(=O)[C@H](C)NC(=O)[C@H](Cc1c[nH]c2ccccc12)NC(=O)[C@H](Cc1c[nH]cn1)NC(=O)[C@@H](Cc1ccccc1)NC(=O)CN)C(C)C`, the Release turned out to be 11.6% in test [1], 10.4% in test [2], 3.7% in test [3] and 13.3% in test [6].

In the case of `CSCC[C@@H](C(N)=O)N(C=O)C[C@H](CC(C)C)NC(=O)[C@H](Cc1c[nH]cn1)NC(=O)CNC(=O)[C@@H](NC(=O)[C@H](C)NC(=O)[C@H](Cc1c[nH]c2ccccc12)NC(=O)[C@H](Cc1c[nH]cn1)NC(=O)[C@H](CC(N)=O)NC(=O)CN)C(C)C`, the Release in test [1] came out at 13.1%; in test [2], 9.4%; in test [3], 3.5%; in test [6] it was 9.2%.

Turning to `CN[C@@H](Cc1ccccc1)C(=O)N[C@@H](Cc1c[nH]cn1)C(=O)N[C@@H](Cc1c[nH]c2ccccc12)C(=O)N[C@@H](C)C(=O)N[C@H](C(=O)NCC(=O)N[C@@H](Cc1c[nH]cn1)C(=O)N[C@@H](CC(C)C)CN(C=O)[C@@H](CCSC)C(N)=O)C(C)C`, the Release stood at 9.9% in test [1], 9.4% in test [2], 3.5% in test [3] and 9% in test [6].

Consider `CC(=O)NC[C@H](CC(C)C)NC(=O)[C@H](Cc1c[nH]cn1)NC(=O)CNC(=O)[C@@H](NC(=O)[C@H](C)NC(=O)[C@H](Cc1c[nH]c2ccccc12)NC(=O)[C@H](Cc1c[nH]cn1)NC(=O)[C@H](CCC(N)=O)NC(C)=O)C(C)C` (Ac-QHWAVGH-X2), for which the Release stood at 4% in test [1]; 15.9% in test [2]; 3.1% in test [3]; 12.2% in test [4]; 3.6% in test [6].

As for `CC(=O)NC[C@H](CC(C)C)NC(=O)[C@H](Cc1c[nH]cn1)NC(=O)CNC(=O)[C@@H](NC(=O)[C@H](C)NC(=O)[C@H](Cc1c[nH]c2ccccc12)NC(=O)[C@H](CCC(N)=O)NC(=O)[C@@H](Cc1ccccc1)NC(C)=O)C(C)C`, the Release in test [1] came to 4.3%; in test [2] it was 16.5%; in test [3], 3%; in test [4] it was 14.8%.

As for `CC(=O)NC[C@H](CC(C)C)NC(=O)[C@H](Cc1c[nH]cn1)NC(=O)CNC(=O)[C@@H](NC(=O)[C@H](C)NC(=O)[C@H](Cc1cn(C=O)c2ccccc12)NC(=O)[C@H](Cc1c[nH]cn1)NC(=O)[C@H](CCC(N)=O)NC(C)=O)C(C)C` (Ac-QHW(For)AVGH-X2), the Release stood at 12.5% in test [1], 16% in test [2], 3.2% in test [3] and 15.8% in test [4].

As for `CC(C)C[C@@H](CN[C@@H](CC(C)C)C(N)=O)NC(=O)[C@H](Cc1c[nH]cn1)NC(=O)CNC(=O)[C@@H](NC(=O)[C@H](C)NC(=O)[C@H](Cc1c[nH]c2ccccc12)NC(=O)[C@H](CCC(N)=O)NC(=O)[C@H](CC(N)=O)NC(=O)CNC(=O)[C@H](CC(C)C)NC(=O)[C@H](CCCN=C(N)N)NC(=O)[C@H](CCC(N)=O)NC(=O)[C@@H]1CCC(=O)N1)C(C)C`, the Release in test [1] worked out at 6.2%; in test [2] it was 17.4%; in test [3], 2.8%; in test [4], 11.6%; in test [5] it was 3%; in test [6], 2.7%.
